This is a sample that favours compounds with a hit; in the whole collection about 2.2% have one here.
DDE Tn6 FP inh = inhibitors of Tn6 peptide binding to fibrin DD(E), primary screen, biochemical, fluorescence polarization, human fibrin, Tn6 probe. AID 720509, 2013. hit rate 0.21% among 370,000. Fibrin DD(E) TRITC-Tn6 fluorescence polarization displacement. Fibrinogen beta chain (Homo sapiens), P02675. inhibition, % at 8.3 µM;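 active = inhibition above a per-campaign cutoff: mean of compounds within control limits plus 3 SD, cut at about 15% in these data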
Target sequence (P02675 whole entry, looked up): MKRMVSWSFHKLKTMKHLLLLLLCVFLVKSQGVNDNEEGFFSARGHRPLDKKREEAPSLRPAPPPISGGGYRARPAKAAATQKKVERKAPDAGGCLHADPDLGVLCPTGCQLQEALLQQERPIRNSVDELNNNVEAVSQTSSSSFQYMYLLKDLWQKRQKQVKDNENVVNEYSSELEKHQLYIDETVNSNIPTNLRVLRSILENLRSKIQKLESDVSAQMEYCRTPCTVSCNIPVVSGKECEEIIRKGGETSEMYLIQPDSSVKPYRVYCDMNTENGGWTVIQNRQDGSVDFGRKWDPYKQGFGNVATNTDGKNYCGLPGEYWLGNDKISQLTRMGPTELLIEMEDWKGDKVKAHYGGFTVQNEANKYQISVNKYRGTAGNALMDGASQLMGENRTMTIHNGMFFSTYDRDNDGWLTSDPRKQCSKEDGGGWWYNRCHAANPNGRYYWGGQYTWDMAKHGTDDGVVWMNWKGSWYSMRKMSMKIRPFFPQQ
SKN-1 inh = suppressors of acrylamide-induced Pgst-4::GFP reporter in worms, primary screen, SKN-1 inhibitor project, whole organism, uHTS, GFP/RFP fluorescence ratio, strain VP596 | C. elegans VP596 Pgst-4::GFP/RFP ratio, 24 h | inhibition, % at 21.8 µM | hit rate 0.49% among 360,000;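 active = interference check ratio from 0.5 to 1.5 plus GFP to RFP signal ratio inhibition reaching or exceeding a fixed threshold, cut at about 30% in these data, passing the limit was not always enough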
Tn7 DDE FP = inhibitors of Tn7 peptide binding to fibrin DD(E), primary screen, biochemical, fluorescence polarization, human fibrin, Tn7 probe; FP displacement of FITC-Tn7 peptide from fibrin DD(E); 0% = median of compound wells per plate; hit rate 0.13% among 370,000; inhibition, % at 8.3 µM; Fibrinogen beta chain (Homo sapiens), P02675;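 active = inhibition above the mean of compounds falling within the control limits plus 3 SD of them, cut at about 14% in these data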
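Assay system: human fibrin DD(E). Input: DD(E) 2 µM final. Medium: Tris buffer with calcium and detergent, pH 7.8. Compound dosing: single point at 8.3 µM. Timing: 10 min plus 3 h, room temperature. Technique: fluorescence polarization of the labelled Tn7 tracer. Read-out: percent inhibition. Replicates: singlicate testing.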
MT1-MMP act inh = blockers of MT1-MMP proenzyme processing, primary screen, HT1080 RFP-PRO-GFP cells, GFP/RFP fluorescence. GFP/RFP ratio fluorescence, overnight; percent of plate control window, DMSO zero. GFP/RFP ratio change, % at 20 µM. hit rate 0.061% among 360,000. AID 651647, 2012;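 active = GFP/RFP ratio change of at least 30% with cell ATP level not reduced by more than half and red fluorescence within 50% of control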
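system = RFP-PRO-GFP reporter HT1080 cells | dosing = 20 µM single dose, 1% DMSO | timing = overnight cell settling, then overnight compound exposure, 37 °C, 5% CO2 | read-out basis = GFP/RFP fluorescence ratio | controls = DMSO and RFP-L50D-GFP cell wells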
proKLK7 act = proKLK7 zymogen activators, primary screen, biochemical, fluorescence intensity; hit rate 0.9% among 370,000; purified proKLK7, EDANS-DABCYL substrate fluorescence; 100% is mature enzyme control, 0% vehicle; Kallikrein-7 (Homo sapiens), P49862; activation, % at 7 µM;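 active = activation above the mean of all tested compounds plus 3 SD, computed per campaign excluding outliers beyond control limits, cut at about 13% in these data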
Neddyl block = inhibitors of cullin neddylation, primary screen, biochemical, TR-FRET, uHTS, NAE and Ubc12; hit rate 0.58% among 360,000; calls only at 25 µM; NEDD8-conjugating enzyme Ubc12 (Homo sapiens) + NEDD8-activating enzyme E1 regulatory …; in the data active = inhibition above about 36%
Numbers stand for hits; n = inactive; x = no result shown; + = active, no number.

SMILES	DDE Tn6 FP inh	SKN-1 inh	Tn7 DDE FP	MT1-MMP act inh	proKLK7 act	Neddyl block
COc1ccc(S(=O)(=O)N2CCCCCC2)cc1C(=O)N1CCN(c2ccccc2C)CC1	n	n	n	n	n	n
CCc1ccc(-c2nn(-c3cc(Cl)ccc3[N+](=O)[O-])c(=O)c3ccccc23)cc1	n	37	n	n	n	n
COc1ccc(N=Cc2cc(Cc3ccccc3Cl)cc([N+](=O)[O-])c2O)cc1OC	x	38	x	n	x	n
Cc1ccc(Cl)cc1N1CCN(C(=O)c2noc(C)c2[N+](=O)[O-])CC1	n	n	n	n	n	n
Clc1ccc2c(c1)c1ccccc1n2CN1CCOCC1	n	n	n	n	n	n
O=C(O)c1ccc(N/N=C/c2cn(Cc3ccc(F)cc3)c3ccccc23)cc1	n	n	n	n	n	+
CCc1nc(NCc2ccccc2)c(C#N)c2c1CCCC2	n	n	n	n	n	n
c1ccc(-c2ccc(-c3nc(-c4ccccn4)no3)cc2)cc1	n	63.1	n	n	n	n
COc1ccccc1NS(=O)(=O)c1cc([N+](=O)[O-])ccc1N/N=C/c1c[nH]c2ccccc12	n	40	n	n	n	n
COCCCNC(=O)Cc1c(C)c2c(cc(C)c3c(C)c(C)oc32)oc1=O	n	n	n	n	n	x
CC(=O)Nc1cc(Cl)c(N=Cc2ccc(O)cc2O)cc1Cl	17	n	n	n	n	n
O=C(c1ccc(Cl)cc1)c1cc([N+](=O)[O-])ccc1N1CCOCC1	n	66.7	n	n	n	n
O=C(CSCc1cccc(Br)c1)N=Nc1c(O)[nH]c2ccccc12	n	n	n	n	n	n
O=[N+]([O-])c1ccc(/C=C/C2=NN(c3ccccc3)C(c3ccco3)C2)o1 (stereo unspecified)	n	33.3	n	n	n	n
Cc1ccc(C(=O)n2nc(-c3cccnc3)nc2N)cc1	n	37.1	n	n	n	n
Cc1ccc(NC(=O)c2sc(Cl)nc2-c2ccccc2)cc1C	n	n	n	n	n	n
Clc1ccc(Nc2ncnc3ccc(Br)cc23)cc1	n	36	n	n	n	n
Cc1ccc(Nc2nc(CSc3nnc(-c4cccs4)o3)cs2)cc1	n	35.0	n	n	n	n
CC(C)CN(Cc1c(O)ccc2c3c(c(=O)oc12)CCC3)CC(C)C	n	n	n	n	n	x
CCOc1ccc(NC(=O)CCN2CCN(C)CC2)cc1	n	36.8	n	n	n	n
Cc1cc(C(=O)OCC(=O)NCCc2ccccc2)c2ccccc2n1	n	n	n	n	n	n
O=C1CCCN1c1ccc(C(=O)N(Cc2nnc(-c3ccc(Cl)cc3)o2)C2CC2)cc1	n	n	n	n	n	n
COCCNC(=O)C(c1ccc(C)o1)N(C(=O)c1snc(C(N)=O)c1N)c1ccc(C)c(C)c1 (stereo unspecified)	n	n	n	n	n	n
O=C(O)c1cc(O)c2c(c1)C(=O)c1cccc(O)c1C2=O	30	n	n	n	n	n
Cc1cc(O)c2c(c1)C(=O)c1cccc(O)c1C2=O	n	x	n	x	n	x
CCC(C(=O)N(C(C)C)C(C)C)c1ccccc1 (stereo unspecified)	n	37	n	n	n	n
O=C(Nc1nccs1)c1ccc(-c2ccc([N+](=O)[O-])cc2)o1	n	n	n	n	n	n
Cc1nc2ccc(NC(=O)c3ccc(Cl)s3)cc2s1	n	n	n	n	13.2	n
CNc1cccnc1C=NNC(N)=S	n	n	n	n	n	+
Nc1ncnc2oc(-c3ccco3)c(-c3ccco3)c12	n	n	n	x	n	+

Bioassay records as filed in PubChem.
